Most compounds without a hit are left out; they make up all but 3.1% or so of the library.
hERG protect: hERG rescue from dofetilide block, primary screen, cell-based, CHO-hERG, FluxOR thallium flux, dofetilide IC70; activation (rescue from dofetilide block), less the hit threshold, % at 10 µM; AID 1511, 2009; dofetilide IC70 present; actives 0.51% (n = 310,000); Voltage-gated inwardly rectifying potassium channel KCNH2 (Homo sapiens), Q12809;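 active means activation above the mean of controls blocked by dofetilide plus 5 SD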;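 further: thallium influx through hERG after potassium depolarization seen as dye fluorescence rise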
KCNQ1 pot: potentiators or activators of KCNQ1 channel, primary screen, cell-based, thallium flux, high-throughput; CHO-K1 KCNQ1, thallium flux FluxOR fluorescence; hits give high values; actives 0.35% (n = 310,000); AID 2648, 2010; B-score at 10 µM;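 active means fluorescence ratio B-score, a plate-corrected score, at least three library SD, with initial intensity B-score within 5 SD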
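assay system = CHO-K1 cells stably expressing KCNQ1 | medium = assay buffer, equal DMSO in all wells | timing = 37 °C overnight plating, 90-min dark dye load, 20-min compound pretreatment | measured by = kinetic FluxOR thallium fluorescence, 10-s 1-Hz baseline, 110-s post-stimulus read | measure = fluorescence change relative to baseline, converted to B score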
KCNK3 block: human KCNK3 channel inhibitors, primary screen, CHO cells, FluxOR thallium flux, B-score. AID 602410, 2012. Potassium channel subfamily K member 3 (Homo sapiens), O14649. FluxOR fluorescence; hits give low values. B-score at 10 µM. actives 0.84% (n = 340,000);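 active means B-score under library mean minus 4 SD, starting fluorescence ratio at most library mean plus 5 SD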;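 further: more negative B-score means stronger inhibition of thallium flux through KCNK3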
KCNQ1 inh: inhibitors of human KCNQ1 channel, primary screen, cell-based, thallium flux, high-throughput; CHO-K1 KCNQ1, FluxOR thallium flux fluorescence; hits give high values; Potassium voltage-gated channel subfamily KQT member 1 (Homo sapiens), P51787; B-score at 10 µM; actives 1.3% (n = 310,000);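 active means compounds whose thallium flux B-score, printed positive for inhibition, exceeds three library SD while starting fluorescence stays within three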;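 further: channel opened by potassium depolarization with thallium stimulus after 20 min compound exposure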
KCNK9 inh: KCNK9 potassium channel inhibitors, primary screen, HEK293 cells, thallium flux; Potassium channel subfamily K member 9 (Homo sapiens), Q9NPC2; actives 1.2% (n = 310,000); FluxOR thallium flux fluorescence; hits give low values; B-score at 10 µM; AID 488922, 2010;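 active means ratio B-score over 3 SD below the library mean, with starting fluorescence within 5 SD of its mean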;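 further: negative B-score means less thallium flux so channel inhibition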
Target sequence (Q9NPC2 whole entry, looked up): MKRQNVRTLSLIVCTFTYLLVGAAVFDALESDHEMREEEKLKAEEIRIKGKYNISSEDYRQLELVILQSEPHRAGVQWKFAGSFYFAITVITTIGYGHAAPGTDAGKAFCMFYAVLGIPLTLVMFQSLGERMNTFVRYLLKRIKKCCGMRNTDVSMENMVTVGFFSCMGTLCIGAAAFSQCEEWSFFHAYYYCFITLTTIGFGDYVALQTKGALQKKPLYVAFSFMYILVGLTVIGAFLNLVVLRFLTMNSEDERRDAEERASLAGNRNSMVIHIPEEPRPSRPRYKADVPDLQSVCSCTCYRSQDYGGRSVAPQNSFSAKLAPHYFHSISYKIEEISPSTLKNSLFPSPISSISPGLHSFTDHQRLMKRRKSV
KCNK9 inh conf: KCNK9 potassium channel inhibitors, confirmation, HEK293 cells, thallium flux, duplicate | FluxOR thallium flux fluorescence | inhibition, % at 10 µM | shares compounds with KCNK9 inh | actives 43% (n = 4,900) | AID 492992, 2010;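 active means thallium signal inhibited by more than 5 SD of the compound-free buffer control wells, on both duplicate plates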;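 further: 0% = assay buffer control wells without compound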
Kir21 sel: mouse Kir2.1 channel inhibition, confirmation, selectivity assay for KCNK9 modulator project, cell-based, HEK293, thallium flux. actives 4% (n = 4,900). inhibition, % at 10 µM. AID 492993, 2010. shares compounds with KCNK9 inh. Kir2.1 cells, FluxOR thallium flux fluorescence;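 active means thallium signal drop more than 5 SD beyond the mean of the no-compound control wells, seen in both duplicate plates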;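 further: signal is fluorescence rise after thallium addition divided by baseline fluorescence; plate controls were assay buffer only for no effect and full block by chlorpromazine control for full effect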
HEK293 Tl ctr: thallium flux in non-induced HEK293 cells, confirmation, counter-screen for KCNK9 inhibitor project, cell-based, second counter screen, non-induced KCNK9-HEK293; shares compounds with KCNK9 inh; FluxOR thallium flux; inhibition, % at 10 µM; actives 40% (n = 4,900); AID 492997, 2010;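 active means thallium signal drop beyond 5 SD of the untreated control mean, on both duplicate plates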;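 further: plate controls were buffer only IC0 wells for no effect and SID17386958 at its maximal inhibitory level for full effect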
* marks the source's active call; other numbers are inactive results.

`O=c1cc(-c2ccccc2)nc2c(-c3ccccc3)c(C(F)(F)F)[nH]n12` gave hERG protect 54.3*, KCNQ1 pot 13*, KCNK3 block inactive, KCNQ1 inh inactive, KCNK9 inh inactive, KCNK9 inh conf inactive, Kir21 sel inactive and HEK293 Tl ctr inactive.
`Cc1ccc(C(=O)COC(=O)CNC(=O)Cc2ccccc2)cc1[N+](=O)[O-]` gave hERG protect -1.7, KCNQ1 pot inactive, KCNK3 block inactive, KCNQ1 inh inactive and KCNK9 inh inactive.
For CN1/C(=C\C(=S)NC(=O)c2ccccc2Cl)C(C)(C)c2ccccc21 the results were hERG protect -5.7, KCNQ1 pot inactive, KCNK3 block inactive, KCNQ1 inh inactive and KCNK9 inh inactive.
For COc1ccc2nc(SCC(=O)NC(C)c3ccccc3)[nH]c2c1 (stereo unspecified) the results were KCNK3 block inactive.
Screening O=C(NCC(c1ccccc1)N1CCCC1)C1CCN(C(=O)Nc2ccccc2)CC1 (stereo unspecified) returned KCNK3 block inactive.
`CCCc1nc2oc3c(Cl)ncnc3c2c2c1CCCC2` gave hERG protect -4.0, KCNQ1 pot inactive, KCNK3 block inactive, KCNQ1 inh inactive and KCNK9 inh inactive.
COc1ccc2ccccc2c1CNC(C)c1ccccc1 (stereo unspecified) was read as hERG protect -1.9, KCNQ1 pot inactive, KCNK3 block inactive, KCNQ1 inh inactive, KCNK9 inh inactive, KCNK9 inh conf inactive, Kir21 sel inactive and HEK293 Tl ctr inactive.
Screening O=C1c2ccccc2C2(c3ccccc3)NCCCN12 (stereo unspecified) returned hERG protect -16.4, KCNQ1 pot inactive, KCNK3 block inactive, KCNQ1 inh inactive and KCNK9 inh inactive.
NNc1nc2ccccc2c(=O)n1Cc1ccccc1 was read as hERG protect 1.3, KCNQ1 pot inactive, KCNK3 block inactive, KCNQ1 inh inactive and KCNK9 inh inactive.
O=C(NCc1ccccc1)c1ccc(C(=O)N(C2CCCCC2)C2CCCCC2)cc1 was read as hERG protect -2.9, KCNQ1 pot inactive, KCNK3 block inactive, KCNQ1 inh inactive, KCNK9 inh -8.95*, KCNK9 inh conf inactive, Kir21 sel inactive and HEK293 Tl ctr 32.0%*.
Screening CN(C)c1ccc2c(c1)Sc1cc(N(C)C)ccc1N2C(=O)c1ccccc1 returned hERG protect -3.7, KCNQ1 pot inactive, KCNK3 block inactive, KCNQ1 inh 6*, KCNK9 inh inactive, KCNK9 inh conf inactive, Kir21 sel inactive and HEK293 Tl ctr inactive.
COc1ccc(-n2c(C(C)(C)C)csc2=Nc2c(C)n(C)n(-c3ccccc3)c2=O)cc1 was read as hERG protect -4.4, KCNQ1 pot inactive, KCNK3 block inactive, KCNQ1 inh inactive and KCNK9 inh inactive.
For COCc1cc(N2CCOCC2)nc(SCc2ccc(Cl)cc2)n1 the results were hERG protect -4.0, KCNQ1 pot inactive, KCNK3 block inactive, KCNQ1 inh inactive and KCNK9 inh inactive.
Screening CC(C)CCNC(=O)[C@H](CSCc1ccccc1)N1Cc2ccccc2C1=O returned hERG protect -8.7, KCNQ1 pot inactive, KCNK3 block inactive, KCNQ1 inh inactive, KCNK9 inh inactive, KCNK9 inh conf inactive, Kir21 sel inactive and HEK293 Tl ctr inactive.
`COc1ccc(Br)cc1CN(C)C(=O)CNC(=O)c1ccc2ccccc2c1` gave hERG protect -10.1, KCNQ1 pot inactive, KCNK3 block inactive, KCNQ1 inh inactive and KCNK9 inh inactive.
Screening COCCN=c1scc(-c2cc(OC)ccc2OC)n1/N=C/c1c[nH]c2ccccc12 returned hERG protect -13.8, KCNQ1 pot inactive, KCNK3 block inactive, KCNQ1 inh inactive, KCNK9 inh inactive, KCNK9 inh conf inactive, Kir21 sel inactive and HEK293 Tl ctr inactive.
For COC(=O)/N=C(/Cc1ccc(OC)cc1)c1ccc(OC)cc1 the results were hERG protect 0.5, KCNQ1 pot inactive, KCNK3 block inactive, KCNQ1 inh inactive, KCNK9 inh inactive, KCNK9 inh conf inactive, Kir21 sel inactive and HEK293 Tl ctr inactive.
O=C(Cn1cc(C(=O)c2cccs2)c2ccccc21)NC1CCCCC1 was read as hERG protect -8.8, KCNQ1 pot inactive, KCNK3 block inactive, KCNQ1 inh inactive, KCNK9 inh -12*, KCNK9 inh conf 53.5%*, Kir21 sel inactive and HEK293 Tl ctr 28.0%*.
Screening O=c1c(CN2CCN(c3cccc(Cl)c3)CC2)coc2c(Cl)cc(Cl)cc12 returned hERG protect -11.2, KCNQ1 pot inactive, KCNK3 block inactive, KCNQ1 inh inactive, KCNK9 inh inactive, KCNK9 inh conf inactive, Kir21 sel inactive and HEK293 Tl ctr inactive.
`COc1ccc(CN(C)S(=O)(=O)c2nnc(NC(=O)c3cccc(F)c3)s2)cc1` gave hERG protect -7.0, KCNQ1 pot inactive, KCNK3 block inactive, KCNQ1 inh inactive and KCNK9 inh inactive.
O=C(NCCC1CCCCN1S(=O)(=O)c1ccc(F)cc1)C(=O)NCc1ccccn1 (stereo unspecified) was read as hERG protect -13.7, KCNQ1 pot inactive, KCNK3 block inactive, KCNQ1 inh inactive and KCNK9 inh inactive.
For Cc1nc(S/C(=C/c2ccc(-c3cc(Cl)ccc3C)o2)C(=O)O)n[nH]1 the results were hERG protect -10.5, KCNQ1 pot inactive, KCNK3 block inactive, KCNQ1 inh 8*, KCNK9 inh inactive, KCNK9 inh conf inactive, Kir21 sel inactive and HEK293 Tl ctr 35.5%*.

Compound activity: PubChem, Johns Hopkins Ion Channel Center
